The source made the active and inactive calls. The calls are words filed in the database; no cut-off is given here.
Assays:
[1] = system: Panel melanoma (Carcinoma cell lines); experiment: Anticancer activity against human Panel melanoma (Carcinoma cell lines) assessed as cell growth inhibition incubated for 48 hrs by Sulphorhodamine B assay; type: functional
Procedure, shortened: (§1)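 NCI-60 five-dose screen. Cells in RPMI 1640 with 5% FBS and 2 mM L-glutamine were plated at 5,000–40,000 cells/well and held 24 h before dosing. Compounds came from DMSO stocks and were given at five concentrations (10-fold or ½-log dilutions) for 48 h at 37 °C. Adherent cells were TCA-fixed and stained with SRB; A515 was read. GI50 was set from growth = 50% and TGI from Ti = Tz, using Tz/C/Ti.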

[2] = system: Panel prostate (Carcinoma cell lines); experiment: Anticancer activity against human Panel prostate (Carcinoma cell lines) assessed as cell growth inhibition incubated for 48 hrs by Sulphorhodamine B assay; type: functional; procedure, shortened: as §1
[3] = system: Panel breast (Carcinoma cell lines); experiment: Anticancer activity against human Panel breast (Carcinoma cell lines) assessed as total growth inhibition incubated for 48 hrs by Sulphorhodamine B assay; type: functional; procedure, shortened: as §1
[4] = system: Panel renal (Carcinoma cell lines); experiment: Anticancer activity against human Panel renal (Carcinoma cell lines) assessed as cell growth inhibition incubated for 48 hrs by Sulphorhodamine B assay; type: functional; procedure, shortened: as §1
[5] = system: Panel prostate (Carcinoma cell lines); experiment: Anticancer activity against human Panel prostate (Carcinoma cell lines) assessed as total growth inhibition incubated for 48 hrs by Sulphorhodamine B assay; type: functional; procedure, shortened: as §1
[6] = Anticancer activity against human Non-small cell lung cancer cell line assessed as total growth inhibition incubated for 48 hrs by Sulphorhodamine B assay; type: functional; procedure, shortened: as §1
[7] = Anticancer activity against human Non-small cell lung cancer cell line assessed as cell growth inhibition incubated for 48 hrs by Sulphorhodamine B assay; type: functional; procedure, shortened: as §1
[8] = system: Panel colon (Carcinoma cell lines); experiment: Anticancer activity against human Panel colon (Carcinoma cell lines) assessed as cell growth inhibition incubated for 48 hrs by Sulphorhodamine B assay; type: functional; procedure, shortened: as §1
[9] = system: Panel colon (Carcinoma cell lines); experiment: Anticancer activity against human Panel colon (Carcinoma cell lines) assessed as total growth inhibition incubated for 48 hrs by Sulphorhodamine B assay; type: functional; procedure, shortened: as §1
[10] = system: Panel breast (Carcinoma cell lines); experiment: Anticancer activity against human Panel breast (Carcinoma cell lines) assessed as cell growth inhibition incubated for 48 hrs by Sulphorhodamine B assay; type: functional; procedure, shortened: as §1
[11] = system: Panel leukemia (Carcinoma cell lines); experiment: Anticancer activity against human Panel leukemia (Carcinoma cell lines) assessed as cell growth inhibition incubated for 48 hrs by Sulphorhodamine B assay; type: functional; procedure, shortened: as §1
[12] = system: Panel melanoma (Carcinoma cell lines); experiment: Anticancer activity against human Panel melanoma (Carcinoma cell lines) assessed as total growth inhibition incubated for 48 hrs by Sulphorhodamine B assay; type: functional; procedure, shortened: as §1
[13] = system: Panel CNS (Carcinoma cell lines); experiment: Anticancer activity against human Panel CNS (Carcinoma cell lines) assessed as total growth inhibition incubated for 48 hrs by Sulphorhodamine B assay; type: functional; procedure, shortened: as §1
[14] = system: Panel CNS (Carcinoma cell lines); experiment: Anticancer activity against human Panel CNS (Carcinoma cell lines) assessed as cell growth inhibition incubated for 48 hrs by Sulphorhodamine B assay; type: functional; procedure, shortened: as §1
[15] = system: Panel ovarian (Carcinoma cell lines); experiment: Anticancer activity against human Panel ovarian (Carcinoma cell lines) assessed as cell growth inhibition incubated for 48 hrs by Sulphorhodamine B assay; type: functional; procedure, shortened: as §1
[16] = system: Panel colon (Carcinoma cell lines); experiment: Anticancer activity against human Panel colon (Carcinoma cell lines) assessed as lethality incubated for 48 hrs by Sulphorhodamine B assay; type: functional
[17] = system: Panel renal (Carcinoma cell lines); experiment: Anticancer activity against human Panel renal (Carcinoma cell lines) assessed as total growth inhibition incubated for 48 hrs by Sulphorhodamine B assay; type: functional
[18] = molecular target: DNA topoisomerase 2-alpha (Homo sapiens) (UniProt P11388); experiment: Inhibition of human DNA topoisomerase II-alpha mediated supercoiled pHOT1 plasmid DNA relaxation at 100 uM incubated for 30 mins by ethidium bromide staining based agarose gel electrophoresis analysis
Chain of DNA topoisomerase 2-alpha (Homo sapiens) (P11388 whole entry): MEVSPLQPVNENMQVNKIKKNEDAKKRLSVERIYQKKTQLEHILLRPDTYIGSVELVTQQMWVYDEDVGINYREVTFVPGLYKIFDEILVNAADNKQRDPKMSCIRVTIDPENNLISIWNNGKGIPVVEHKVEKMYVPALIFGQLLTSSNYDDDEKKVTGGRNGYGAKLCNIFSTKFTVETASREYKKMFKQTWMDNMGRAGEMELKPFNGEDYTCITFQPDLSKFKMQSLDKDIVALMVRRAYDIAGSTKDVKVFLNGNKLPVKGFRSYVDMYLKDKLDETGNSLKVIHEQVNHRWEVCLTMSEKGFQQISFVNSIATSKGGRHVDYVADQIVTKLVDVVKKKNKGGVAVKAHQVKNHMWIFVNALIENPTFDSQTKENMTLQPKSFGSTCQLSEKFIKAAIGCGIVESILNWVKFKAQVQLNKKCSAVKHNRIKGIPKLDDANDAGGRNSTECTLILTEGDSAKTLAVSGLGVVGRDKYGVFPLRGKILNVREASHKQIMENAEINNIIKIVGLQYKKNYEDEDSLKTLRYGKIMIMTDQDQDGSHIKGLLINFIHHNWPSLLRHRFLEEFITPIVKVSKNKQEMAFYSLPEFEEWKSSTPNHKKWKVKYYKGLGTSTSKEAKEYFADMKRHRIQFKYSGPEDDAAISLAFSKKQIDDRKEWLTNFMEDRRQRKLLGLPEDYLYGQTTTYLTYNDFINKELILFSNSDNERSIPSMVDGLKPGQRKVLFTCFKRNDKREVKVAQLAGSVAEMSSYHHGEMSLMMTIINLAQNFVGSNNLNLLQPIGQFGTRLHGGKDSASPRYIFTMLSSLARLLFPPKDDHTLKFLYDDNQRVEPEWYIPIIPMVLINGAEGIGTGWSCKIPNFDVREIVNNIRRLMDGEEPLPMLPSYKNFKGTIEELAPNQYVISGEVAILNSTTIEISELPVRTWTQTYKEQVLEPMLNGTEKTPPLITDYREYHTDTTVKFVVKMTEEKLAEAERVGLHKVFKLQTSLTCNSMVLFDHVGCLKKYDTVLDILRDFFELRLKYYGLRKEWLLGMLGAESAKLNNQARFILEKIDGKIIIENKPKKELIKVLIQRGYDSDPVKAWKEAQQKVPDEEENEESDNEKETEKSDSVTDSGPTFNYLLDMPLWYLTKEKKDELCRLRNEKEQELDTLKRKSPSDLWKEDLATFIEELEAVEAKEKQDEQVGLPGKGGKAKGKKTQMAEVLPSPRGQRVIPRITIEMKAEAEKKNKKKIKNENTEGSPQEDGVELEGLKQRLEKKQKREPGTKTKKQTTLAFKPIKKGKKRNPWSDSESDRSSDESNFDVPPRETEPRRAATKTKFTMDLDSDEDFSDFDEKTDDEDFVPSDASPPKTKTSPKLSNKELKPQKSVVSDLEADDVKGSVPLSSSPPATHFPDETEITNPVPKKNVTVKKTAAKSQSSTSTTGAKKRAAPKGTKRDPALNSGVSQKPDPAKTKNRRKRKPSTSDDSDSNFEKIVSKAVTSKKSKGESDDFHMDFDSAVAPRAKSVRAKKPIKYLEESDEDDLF
Procedure, shortened: (§2)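 Reaction buffer: 50 mM Tris-Cl pH 8.0, 120 mM KCl, 10 mM MgCl2, 0.5 mM ATP, 0.5 mM DTT. Each reaction held 500 ng supercoiled pHOT1 and 1 U human Topo IIα, with compound at 10–100 μM, for 30 min at 37 °C. Reactions were stopped with glycerol/EDTA/bromophenol blue, run on 1% agarose in TBE, and stained with ethidium bromide. Etoposide 25 μM was the positive control.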

[19] = molecular target: Albumin (Bos taurus, UniProt P02769); experiment: Binding affinity to bovine serum albumin assessed as decrease in fluorescence intensity at pH 7.4 at 0 to 30 uM by fluorescence quenching method; conditions: cattle
Chain of Albumin (P02769 whole entry): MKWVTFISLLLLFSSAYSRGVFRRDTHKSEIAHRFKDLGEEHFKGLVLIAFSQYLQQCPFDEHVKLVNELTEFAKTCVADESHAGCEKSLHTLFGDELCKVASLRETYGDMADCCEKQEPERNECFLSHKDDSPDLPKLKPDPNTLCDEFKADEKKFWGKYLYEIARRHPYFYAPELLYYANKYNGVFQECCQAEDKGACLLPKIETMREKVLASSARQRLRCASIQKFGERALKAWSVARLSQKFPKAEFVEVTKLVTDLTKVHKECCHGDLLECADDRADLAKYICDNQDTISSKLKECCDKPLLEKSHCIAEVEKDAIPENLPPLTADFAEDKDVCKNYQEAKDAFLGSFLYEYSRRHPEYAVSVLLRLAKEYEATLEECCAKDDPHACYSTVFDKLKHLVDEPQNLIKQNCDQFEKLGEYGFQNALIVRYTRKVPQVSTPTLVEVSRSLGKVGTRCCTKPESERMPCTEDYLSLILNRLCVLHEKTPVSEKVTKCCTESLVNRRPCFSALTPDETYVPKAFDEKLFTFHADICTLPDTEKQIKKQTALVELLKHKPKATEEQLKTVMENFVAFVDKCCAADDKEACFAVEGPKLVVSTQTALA

[20] = system: Panel ovarian (Carcinoma cell lines); experiment: Anticancer activity against human Panel ovarian (Carcinoma cell lines) assessed as total growth inhibition incubated for 48 hrs by Sulphorhodamine B assay; type: functional
[21] = system: Calf thymus DNA; experiment: Binding affinity to calf thymus DNA assessed as maximum absorption wavelength shift at pH 7.4 at 10 uM by UV-vis absorption spectroscopy; type: nucleic-acid assay; conditions: Bos taurus
Procedure, shortened: (§3)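 Absorption titration at 300 K in a 1 cm cell, background subtracted. Compound was fixed (10 μM per legend; 20 μM in methods) with ct-DNA added up to 15–20 μM in 10 mM phosphate buffer, pH 7.4 (A260/A280 1.82). A buffer-addition control was run. K was taken from the 1/(Af−Aobs) vs 1/[DNA] fit.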

[22] = system: Calf thymus DNA; experiment: Displacement of Ethidium bromide from calf thymus DNA/EtBr complex assessed as decrease in fluorescent intensity by fluorescence based EtBr-displacement assay; type: nucleic-acid assay; conditions: Bos taurus
Procedure, shortened: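 ct-DNA (0–20 μM) was pre-mixed with ethidium bromide, diluted from a 1 mM stock. Compound was then added in 2 μM steps up to 50 μM, with mixing after each addition. Emission was recorded with excitation at 480 nm.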

[23] = system: Panel breast (Carcinoma cell lines); experiment: Anticancer activity against human Panel breast (Carcinoma cell lines) assessed as lethality incubated for 48 hrs by Sulphorhodamine B assay; type: functional; conditions: read-out: LC50 (the source's name)
[24] = molecular target: DNA topoisomerase 2-alpha (Homo sapiens) (UniProt P11388); experiment: Inhibition of human DNA topoisomerase II-alpha mediated supercoiled pHOT1 plasmid DNA relaxation at 75 uM incubated for 30 mins by ethidium bromide staining based agarose gel electrophoresis analysis; procedure, shortened: as §2
[25] = system: Panel leukemia (Carcinoma cell lines); experiment: Anticancer activity against human Panel leukemia (Carcinoma cell lines) assessed as total growth inhibition incubated for 48 hrs by Sulphorhodamine B assay; type: functional
[26] = system: Panel CNS (Carcinoma cell lines); experiment: Anticancer activity against human Panel CNS (Carcinoma cell lines) assessed as lethality incubated for 48 hrs by Sulphorhodamine B assay; type: functional
[27] = molecular target: DNA topoisomerase 2-alpha (Homo sapiens) (UniProt P11388); experiment: Inhibition of human DNA topoisomerase II-alpha mediated supercoiled pHOT1 plasmid DNA relaxation at 50 uM incubated for 30 mins by ethidium bromide staining based agarose gel electrophoresis analysis; procedure, shortened: as §2
[28] = system: Panel prostate (Carcinoma cell lines); experiment: Anticancer activity against human Panel prostate (Carcinoma cell lines) assessed as lethality incubated for 48 hrs by Sulphorhodamine B assay; type: functional
[29] = Anticancer activity against human Non-small cell lung cancer cell line assessed as lethality incubated for 48 hrs by Sulphorhodamine B assay; type: functional
[30] = molecular target: T1, DNA topoisomerase 1 (Homo sapiens) (UniProt P11387); experiment: Inhibition of human DNA topoisomerase I mediated supercoiled pHOT1 plasmid DNA relaxation upto 100 uM incubated for 30 mins by ethidium bromide staining based agarose gel electrophoresis analysis
T1 sequence (whole entry): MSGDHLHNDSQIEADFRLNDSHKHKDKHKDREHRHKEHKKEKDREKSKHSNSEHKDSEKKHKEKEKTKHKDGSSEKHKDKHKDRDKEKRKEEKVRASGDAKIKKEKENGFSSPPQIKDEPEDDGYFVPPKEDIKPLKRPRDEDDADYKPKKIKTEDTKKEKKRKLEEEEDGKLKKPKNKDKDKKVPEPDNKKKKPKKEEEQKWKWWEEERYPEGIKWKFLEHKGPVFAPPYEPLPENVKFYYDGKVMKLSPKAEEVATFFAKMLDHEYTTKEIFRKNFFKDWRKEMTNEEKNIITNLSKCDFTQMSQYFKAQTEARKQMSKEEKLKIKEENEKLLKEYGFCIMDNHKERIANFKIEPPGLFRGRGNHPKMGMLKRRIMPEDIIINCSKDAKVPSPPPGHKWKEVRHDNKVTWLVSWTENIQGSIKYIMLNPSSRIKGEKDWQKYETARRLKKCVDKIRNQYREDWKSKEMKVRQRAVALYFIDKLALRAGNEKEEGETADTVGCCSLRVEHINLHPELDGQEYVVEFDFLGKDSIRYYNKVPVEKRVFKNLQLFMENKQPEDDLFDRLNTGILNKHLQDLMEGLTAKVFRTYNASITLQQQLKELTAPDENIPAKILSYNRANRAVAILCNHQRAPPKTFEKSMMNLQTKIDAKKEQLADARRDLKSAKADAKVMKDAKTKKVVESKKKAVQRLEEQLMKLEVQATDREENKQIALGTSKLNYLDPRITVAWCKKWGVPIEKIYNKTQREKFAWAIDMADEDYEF

[31] = system: Panel renal (Carcinoma cell lines); experiment: Anticancer activity against human Panel renal (Carcinoma cell lines) assessed as lethality incubated for 48 hrs by Sulphorhodamine B assay; type: functional
[32] = system: Panel leukemia (Carcinoma cell lines); experiment: Anticancer activity against human Panel leukemia (Carcinoma cell lines) assessed as lethality incubated for 48 hrs by Sulphorhodamine B assay; type: functional
[33] = system: Panel ovarian (Carcinoma cell lines); experiment: Anticancer activity against human Panel ovarian (Carcinoma cell lines) assessed as lethality incubated for 48 hrs by Sulphorhodamine B assay; type: functional
[34] = system: Panel melanoma (Carcinoma cell lines); experiment: Anticancer activity against human Panel melanoma (Carcinoma cell lines) assessed as lethality incubated for 48 hrs by Sulphorhodamine B assay; type: functional
[35] = system: Calf thymus DNA; experiment: Binding affinity to calf thymus DNA assessed as hypochromicity at pH 7.4 at 10 uM by UV-vis absorption spectroscopy; type: nucleic-acid assay; conditions: Bos taurus; procedure, shortened: as §3

Structure (SMILES)	GI50 [1] [µM]	GI50 [2] [µM]	TGI [3] [µM]	GI50 [4] [µM]	TGI [5] [µM]	TGI [6] [µM]	GI50 [7] [µM]	GI50 [8] [µM]	TGI [9] [µM]	GI50 [10] [µM]	GI50 [11] [µM]	TGI [12] [µM]	TGI [13] [µM]	inhibition [18]	Activity [19]	Activity [21] [nm]	inhibition [24]	inhibition [27]	inhibition [30]	Activity [35]	further results
CC[C@H](CO)Nc1nc(NCc2ccccc2)c2ncn(C(C)C)c2n1 [SELICICLIB]	14.8	17.9	73	24.9	81.5	84.8	23.6	24.8	84.9	22.7	37.5	57.6	82.2	–	–	–	–	–	–	–	GI50 [14]: 24.7 µM; GI50 [15]: 29.3 µM
c1ccc(CNc2nc(Nc3ccc(-c4nc5ccccc5[nH]4)cc3)c3cn[nH]c3n2)cc1	1.85	2.56	5.85	2.3	9.43	8.99	2.54	2	5.12	2.04	2.67	4.29	16.7	Active	Active	264	Active	Active	inactive	Active	LC50 (lethal concentration, 50% cell kill) [16]: 34.7 µM; TGI [17]: 6.16 µM; TGI [20]: 7.83 µM; Activity [22]: Active; CC50 [23]: 46.3 µM; TGI [25]: 6.43 µM; LC50 (concentration killing 50% of cells) [26]: 28.1 µM; LC50 [28]: 41.8 µM; LC50 (lethal concentration, 50% cell kill) [29]: 55.3 µM; GI50 [14]: 2.96 µM; LC50 (50% lethal concentration) [31]: 31.2 µM; GI50 [15]: 2.52 µM; LC50 [32]: > 100 µM; LC50 (concentration killing 50% of cells) [33]: 41.8 µM; LC50 (lethal concentration 50) [34]: 19.3 µM
c1ccc2[nH]c(-c3ccc(Nc4nc(N5CCCC5)nc5[nH]ncc45)cc3)nc2c1	0.67	1.37	2.08	1.22	3.14	3.17	1.08	2.32	5.88	0.73	2.38	1.53	2.01	Active	Active	259	Active	Active	inactive	Active	LC50 (lethal concentration, 50% cell kill) [16]: 2.23 µM; TGI [17]: 2.67 µM; TGI [20]: 2.73 µM; Activity [22]: Active; CC50 [23]: 6.35 µM; TGI [25]: 6.7 µM; LC50 (concentration killing 50% of cells) [26]: 4.17 µM; LC50 [28]: 20.6 µM; LC50 (lethal concentration, 50% cell kill) [29]: 11.5 µM; GI50 [14]: 0.86 µM; LC50 (50% lethal concentration) [31]: 7.04 µM; GI50 [15]: 1.1 µM; LC50 [32]: 31.8 µM; LC50 (concentration killing 50% of cells) [33]: 6.85 µM; LC50 (lethal concentration 50) [34]: 4.32 µM
c1ccc2[nH]c(-c3ccc(Nc4nc(N5CCOCC5)nc5[nH]ncc45)cc3)nc2c1	–	–	–	–	–	–	–	–	–	–	–	–	–	Active	Active	260	Active	Active	inactive	Active	–
NCCNc1nc(Nc2ccc(-c3nc4ccccc4[nH]3)cc2)c2cn[nH]c2n1	–	–	–	–	–	–	–	–	–	–	–	–	–	Active	Active	259	Active	Active	inactive	Active	–
